High-throughput results from PubChem.
NR2E3 ag-1: activates human NR2E3 receptor; Q9Y5X4; CHO-S Gal4-NCOR/VP16-NR2E3 two-hybrid, luciferase; inhibition of corepressor binding, % at 3.98 µM; 0.35% of 360,000 active; AID 602229;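 active = inhibition above the mean of all tested compounds plus 3 SD, cut at about 70% in these data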;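 also: 0% = DMSO with NR2E3 transfected cells and 100% = cells lacking NR2E3 construct; higher means lower luciferase signal from less NR2E3 corepressor binding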
Target sequence (Q9Y5X4 whole entry, looked up, the tested form may be a part): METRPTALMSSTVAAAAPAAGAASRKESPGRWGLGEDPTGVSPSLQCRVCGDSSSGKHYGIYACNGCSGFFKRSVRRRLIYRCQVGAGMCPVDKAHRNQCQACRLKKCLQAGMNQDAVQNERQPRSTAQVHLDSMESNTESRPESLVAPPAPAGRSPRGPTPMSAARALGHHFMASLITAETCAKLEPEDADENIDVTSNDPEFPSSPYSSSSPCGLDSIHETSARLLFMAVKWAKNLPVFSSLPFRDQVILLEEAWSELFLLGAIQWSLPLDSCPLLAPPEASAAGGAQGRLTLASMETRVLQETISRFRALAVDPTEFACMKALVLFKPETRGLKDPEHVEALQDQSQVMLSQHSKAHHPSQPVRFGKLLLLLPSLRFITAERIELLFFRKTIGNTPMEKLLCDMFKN
PG9 Ab binder: PG9 antibody binding by small molecule | TR-FRET gp120-PG9 antibody binding | inhibition, % at 6.7 µM | 0.43% of 360,000 active | AID 624416; in the data active = inhibition above about 8.5%
NR2E3 ag-2: agonists of human nuclear receptor NR2E3. Q9Y5X4. GST-NR2E3/biotin-RetCOR TR-FRET, 1536-well. inhibition of corepressor binding, % at 4.78 µM. 0.12% of 320,000 active. AID 2300;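 active = percent inhibition above the cutoff of mean plus 3 SD of all tested compounds, set per screening campaign, cut at about 20% in these data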;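 also: 0% = DMSO wells and 100% = biotin wells as full block of FRET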
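System: GST-tagged NR2E3 plus biotinylated RetCOR corepressor; Amount: 1.35 nM GST-tagged NR2E3 final; Dosing: single nominal compound dose of 4.8 µM; Schedule: 5 h incubation at 4 °C; Technique: TR-FRET with europium anti-GST and streptavidin-D2, 340 nm excitation; Controls: biotin wells as high control, 0.6% DMSO wells as low control.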
NR1D1 modulator: modulates human Rev-erb alpha binding to DNA. P20393. AID 1259318. Rev-erbα–FITC-DNA binding, fluorescence polarization, 90 min. 0.79% of 370,000 active. activity, % at 10 µM;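 active = activity above about 14%, limit read from the data; passing the limit was not always enough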;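 also: 0% = DMSO wells with 35 nM protein and 100% = DMSO wells with 750 nM protein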
NR2E3 ag confirm: NR2E3 agonism confirmed in two-hybrid assay. shares compounds with NR2E3 ag-1. CHO-S mammalian two-hybrid NR2E3-NCOR, luciferase luminescence. inhibition, % at 3.98 µM. 51% of 2,300 active. AID 624378;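 active = average inhibition above a cutoff equal to the mean inhibition of all tested compounds plus one SD, cut at about 70% in these data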;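 also: 0% = DMSO in NR2E3 cells and 100% = DMSO in cells lacking NR2E3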
VP16 counter: GAL4-VP16 reporter inhibition in NR2E3 agonist counterscreen; 29% of 2,300 active; CHO-S GAL4-VP16 luciferase reporter, luminescence; inhibition, % at 3.98 µM; shares compounds with NR2E3 ag-1;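 active = mean inhibition above a cutoff equal to the average over all tested compounds plus one standard deviation, cut at about 70% in these data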;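 also: luciferase from a UAS reporter driven by GAL4-VP16 transactivation; 0% = DMSO with VP16-transfected cells and 100% = DMSO with cells lacking VP16; higher means less reporter light so more repression of VP16 activity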
An asterisk follows results filed as active; . = not tested or not shown. In the library only some 1.4% were active in any assay of this set; here they are far more common.

SMILES	NR2E3 ag-1	PG9 Ab binder	NR2E3 ag-2	NR1D1 modulator	NR2E3 ag confirm	VP16 counter
C=CCn1c(SCC(=O)NCc2ccco2)nc2sc(C)c(C)c2c1=O	-12	3	2	-1	.	.
CC1CCC(NS(=O)(=O)c2ccc(N3CCCC3=O)cc2)CC1 (stereo not drawn)	53	-1	1	1	31	32
COc1ccc(S(=O)(=O)N2CCCOC2CNC(=O)C(=O)NCCO)cc1 (stereo not drawn)	-19	3	.	3	.	.
CCOC(=O)C(=O)NNc1ccc(Cl)cc1	60	0	2	7	37	-18
CCC1(C)Cc2ccccc2-c2nc[nH]c(=O)c21 (stereo not drawn)	-4	-1	-1	-5	.	.
CCOC(=O)[C@]12CCCCC/C=C\1N(CCc1ccc(Cl)cc1)C(=O)[C@H]2CC(=O)NCc1ccc(C)o1	.	.	.	4	.	.
Cc1ccc(S(=O)(=O)N2C[C@H]3N(C(=O)OC(C)C)N(C(=O)OC(C)C)C[C@H](OC(=O)NCC4CCCCC4)[C@@]3(O)C2)cc1	57	.	.	.	70*	45
COc1ccc(-n2cnnc2SCC(=O)Nc2cc(C(C)(C)C)nn2-c2ccccc2)cc1	66	-3	-1	3	20	15
COc1cnc(-c2ccccn2)nc1N(C)c1ccccc1	105*	-1	-2	1	94*	-23
O=C(c1cccc(S(=O)(=O)N2CCN(c3ccc(F)cc3)CC2)c1)N1CCCC(C(F)(F)F)C1 (stereo not drawn)	89*	2	-4	0	97*	82*
Cc1cc(N/N=C/c2cccc(Cl)c2)nc(-n2nc(C)cc2C)n1	-25	-2	1	0	.	.
COc1ccc(OC)c2c1sc(=NC(=O)c1ccco1)n2C	-24	1	3	16	.	.
CCCCCN1CCCCC(NC(=O)c2c(F)cccc2F)C1=O (stereo not drawn)	.	.	.	7	.	.
Cc1cc(C)c(S(=O)(=O)/N=C2\C=C(Nc3ccc(C(=O)O)cc3)C(=O)c3ccccc32)c(C)c1	112*	-12	0	3	100*	98*
O=C(Cc1ccc(Cl)cc1Cl)Nc1ccncc1Cl	98*	-3	1	0	87*	78*
CS(=O)(=O)c1ccccc1C(=O)N1CCN(S(=O)(=O)c2ccc(C3CCCCC3)cc2)CC1	49	1	.	-4	33	37
CCc1ccc(NCc2ccc(OC)c(Cn3ccnc3)c2)cc1	52	0	1	3	26	25
Cc1ccccc1CC(=O)N1CCC(n2nnc3ncccc32)CC1	.	.	.	-10	.	.
Nc1nc2n[nH]nc2c(=O)[nH]1	81*	0	1	-2	24	53
CCc1[nH]nc(C(=O)NC2CCCc3c2cnn3-c2cc(C)cc(C)c2)c1C (stereo not drawn)	61	0	2	-3	54	-8
COC(=O)C[C@H]1CC[C@@H]2[C@H](COc3ccc(NC(=O)c4cccc(F)c4)cc3C(=O)N2C)O1	.	.	.	-2	.	.
Cc1cccc(OCC(=O)N2CCc3ccccc3C2)c1C	-14	1	.	3	.	.
O=C(C1=C(c2ccccc2)C(=O)c2ccccc2C1=O)c1ccccc1	78*	-1	.	3	99*	93*
CCC(C)(C)C(=O)O[C@H]1C[C@@H](C)C=C2C=C[C@H](C)[C@H](CC[C@@H]3C[C@@H](O)CC(=O)O3)[C@H]21	56	-2	0	4	86*	27
Cc1cc(C(=O)COc2cccnc2[N+](=O)[O-])c(C)n1-c1ccccc1	71*	-4	-1	1	72*	54
SMILES	NR2E3 ag-1	PG9 Ab binder	NR2E3 ag-2	NR1D1 modulator	NR2E3 ag confirm	VP16 counter
CC[C@H]1OC(=O)[C@H](C)[C@@H](O[C@H]2C[C@@](C)(OC)[C@@H](O)[C@H](C)O2)[C@H](C)[C@@H](O[C@@H]2O[C@H](C)C[C@H](N(C)C)[C@H]2O)[C@](C)(O)C[C@@H](C)/C(=N\OCOCCOC)[C@H](C)[C@@H](O)[C@]1(C)O	.	.	.	-1	.	.
CCOC(=O)c1c(-c2ccc(C)cc2)csc1NC(=O)/C(C#N)=C/c1ccc(O)c(OC)c1	-25	0	.	4	.	.
O=C(Nc1ccccc1C(F)(F)F)OCCCN1CCC2(CCC(c3ccccc3)CC2)C1=O (stereo not drawn)	.	.	.	7	.	.
OC1(c2cccc(C(F)(F)F)c2)CCN(c2ncnc3c2[nH]c2ccc(F)cc23)CC1	71*	0	.	1	91*	71
CC1CCN(c2ccc(S(=O)(=O)N3CCC(C)CC3)cc2N)CC1	100*	0	-1	-11	87*	72*
Nc1cc(S(=O)(=O)Nc2ccccc2Cl)ccc1N1CCCCC1	70*	0	.	2	83*	61
CCCC(=O)Nc1ccc(-c2nc3ncccc3o2)cc1	-68	1	.	-7	.	.
Cc1cc(=O)[nH]c(SCc2nnc(-c3ccccc3)o2)n1	-8	0	3	-3	.	.
NC(=O)c1c(-c2ccc(Cl)cc2Cl)csc1NC(=O)Cc1ccccc1	56	-3	-3	2	64	62
CCOC(=O)N1CCN(C(=O)C[C@H]2C[C@@]3(C(=O)OC)C(=C[C@H](C4CCCC4)O[C@@H]3C)N(CCc3ccc(OC)c(OC)c3)C2=O)CC1	.	.	.	2	.	.
COc1ccc(CNCCc2ccc(Cl)cc2)cc1OCc1ccccc1	48	.	-1	.	82*	71*
COC(=O)C/C=C/[C@H](C)[C@@H](NC(=O)C(F)(F)F)c1ccccc1Br	.	.	.	1	.	.
O=C(c1cccnc1Cl)N1CCC(Oc2cccnc2)CC1	.	.	.	-9	.	.
CCCCCCCCCCCCN1[C@@H](CC(=O)O)c2cc(C(F)(F)F)ccc2S1(=O)=O	53	1	-3	-2	98*	30
CCc1ccccc1NC(=O)CSc1nc2cc(C(=O)NCC3CCCO3)ccc2c(=O)n1CC1CCCO1 (stereo not drawn)	-15	-1	.	2	.	.
O=C(OCc1cn([C@H]2CN(C(=O)C3CCCCC3)[C@@H](c3ccc(Cl)cc3)C[C@@H]2O)nn1)c1ccccc1	-7	-1	.	3	.	.
CCc1ccc(-c2nc(CSCC(=O)NCCCN3CCCC3=O)c(C)o2)cc1	71*	1	0	5	90*	63
C[C@H]1COc2c3ccccc3nn21	.	.	.	-2	.	.
CN1CCN2c3ccccc3CC(C#N)(C#N)C2C1 (stereo not drawn)	6	1	.	2	.	.
O=S1(=O)C=CCN1Cc1cn(Cc2ccc(C(F)(F)F)cc2)nn1	.	.	.	-4	.	.
Cc1nc2ccc(F)cc2cc1C(=O)NCc1ccco1	-26	-2	-2	-3	.	.
COc1ccc(CCNC(=O)c2cc3cc(Cl)ccc3nc2N)cc1OC	66	.	.	.	68	65
CCNC(=O)N(C)[C@H]1C[C@H]2c3[nH]c4c(-c5cccc(C)c5)cccc4c3CCN2C(=O)[C@H]1[C@H](C)O	.	.	.	5	.	.
CCCSS/C(CCO)=C(/C)N(C=O)Cc1cnc(C)nc1N	.	.	.	-4	.	.
CCCCCCCCN1[C@@H](CC(=O)O)c2cc(C(F)(F)F)ccc2S1(=O)=O	29	1	2	-2	.	.
COc1cccc(/C=C2\SC(=S)N(CCCC(=O)Nc3cccc(C(=O)O)c3)C2=O)c1	68	.	.	.	23	58
COC(=O)[C@H](C(C)C)N(Cc1cn(Cc2ccccc2)nn1)S(=O)(=O)c1ccc(F)cc1Br	.	.	.	4	.	.
